Compound activity deposited in PubChem by several laboratories.
ZTA DNA inh: blocks Epstein-Barr virus ZTA, an EBNA-1 counter-screen; ZTA-DNA binding, fluorescence polarization; inhibition, % at 11 µM; 0.15% of 320,000 active; AID 2234; in the data active means inhibition above about 33%
Target sequence (P03206 whole entry, looked up): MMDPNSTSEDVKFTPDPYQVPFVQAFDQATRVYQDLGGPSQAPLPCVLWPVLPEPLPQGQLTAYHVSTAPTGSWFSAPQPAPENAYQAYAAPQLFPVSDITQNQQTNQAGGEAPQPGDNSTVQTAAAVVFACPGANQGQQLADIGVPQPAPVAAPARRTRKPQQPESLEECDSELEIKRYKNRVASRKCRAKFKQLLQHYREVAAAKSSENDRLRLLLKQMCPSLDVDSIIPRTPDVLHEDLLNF
FGF22 binding: shifts melting point of recombinant human FGF22 | Q9HCT0 | recombinant FGF22 thermal shift, SYPRO orange fluorescence; percent of sucrose octasulfate shift, DMSO zero | activity (Tm shift, normalised), % at 9.99 µM | 1.5% of 340,000 active | AID 651658;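 active means mean Tm shift, scaled 0 neutral to 100 positive control, at about 1.3% or above, every replicate too, limit read from the data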
Target sequence (Q9HCT0 whole entry, looked up): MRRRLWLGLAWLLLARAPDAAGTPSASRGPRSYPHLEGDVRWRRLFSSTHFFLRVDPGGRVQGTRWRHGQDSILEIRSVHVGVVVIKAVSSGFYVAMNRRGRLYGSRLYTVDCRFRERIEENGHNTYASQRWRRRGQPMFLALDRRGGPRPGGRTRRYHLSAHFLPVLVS
EBNA-1 inhibitor: blocks EBNA-1 binding to DNA. AID 1950. inhibition, % at 14.8 µM. 0.34% of 300,000 active. EBNA-1 DNA binding, fluorescence polarization; in the data active means inhibition above about 28%
DNA FID counter: counter-screen for HCV NS3 helicase inhibitors: DNA intercalator displacement. 0.17% of 290,000 active. inhibition, % at 7.9 µM. DNA fluorescent intercalator displacement, fluorescence. AID 1845; in the data active means inhibition above about 37%;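 further: higher means more ethidium bromide displaced from hairpin DNA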
NR3A LBD binder: NR3A (human) ligand-binding domain modulation; Tm shift relative to glycine control, % at 25 µM; NR3A LBD differential scanning fluorimetry, Tm shift; 0% = protein alone, 100% = glycine-bound protein; 2.5% of 340,000 active;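 active means melting temperature shift of at least 10% of the positive control shift, at one fixed dose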
HCV NS3 hel inh: HCV NS3 helicase inhibition | inhibition, % at 10.9 µM | AID 1800 | NS3 helicase DNA unwinding, Cy5 molecular beacon fluorescence | 0.56% of 290,000 active;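 active means inhibition above the mean of all tested compounds plus 3 SD, set per campaign, cut at about 35% in these data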
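test system = hepatitis C virus NS3 helicase domain fragment enzyme | reagent = annealed dual-labelled DNA beacon duplex, ATP-started | times = 1 h at 25 °C | detection = Cy5 fluorescence, 0 and 60 min reads | read-out basis = percent inhibition from t60/t0 fluorescence ratio | control set = DMSO and thioflavine S | replication = one well per compound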
EBNA-1 confirm: EBNA-1 (EBV) inhibition, confirmation. shares compounds with EBNA-1 inhibitor. Recombinant EBNA-1 DBD, Cy5-DNA fluorescence polarization. inhibition, % at 14.8 µM. 35% of 830 active;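 active means mean inhibition across replicates above a set limit taken from the earlier primary screen, cut at about 28% in these data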
ZTA DNA inh trip: ZTA (EBV) inhibition, triplicate counter-screen; Zta-ZRE DNA binding, Cy5 fluorescence polarization; AID 2328; inhibition, % at 11.1 µM; 830 tested, under 10 active; shares compounds with EBNA-1 inhibitor;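 active means mean inhibition over triplicates above a set limit taken from the primary EBNA-1 screen, cut at about 37% in these data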;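 further: purified full length Zta protein with Cy5 labeled ZRE DNA probe; inhibitors lower polarization by freeing the labeled DNA probe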
Large screens that a line does not name were inactive (follow-up assays come after a bar, where shown). Most compounds without a hit are left out; they make up all but 3.6% or so of the library.

C[C@@H]1CN([C@H](C)CO)C(=O)CCCn2nncc2CO[C@@H]1CN(C)C(=O)Nc1cccc(C(F)(F)F)c1	none (no result: ZTA DNA inh, EBNA-1 inhibitor, DNA FID counter, NR3A LBD binder, HCV NS3 hel inh)
Cc1cc(NC(=O)CSc2nnc(NC(=O)C3CC(=O)N(c4ccccc4)C3)s2)no1 (configuration not stated)	EBNA-1 inhibitor 83 | EBNA-1 confirm inactive | ZTA DNA inh trip inactive
Cc1ccc(-n2c(=O)c3ccc(C(=O)NCc4ccco4)cc3n(Cc3ccccc3C#N)c2=O)cc1	EBNA-1 inhibitor 50 | EBNA-1 confirm inactive | ZTA DNA inh trip inactive
O=C1/C(=C\c2ccc(O)cc2)SC(=S)N1c1cccnc1	EBNA-1 inhibitor 31, NR3A LBD binder 29 | EBNA-1 confirm inactive | ZTA DNA inh trip inactive
CC(C)n1cc(/C=N\NC(=O)c2cc3c(ccc4ccccc43)o2)c2ccccc21	none (no result: ZTA DNA inh, FGF22 binding, EBNA-1 inhibitor)
O=C(COC(=O)c1cc(NS(=O)(=O)c2cccs2)ccc1O)Nc1cc(Cl)ccc1Cl	EBNA-1 inhibitor 36, NR3A LBD binder 30 | EBNA-1 confirm inactive | ZTA DNA inh trip inactive
CCC(=O)N1CCN(c2ccccc2NC(=O)COc2ccc(C(C)C)cc2)CC1	EBNA-1 inhibitor 73 | EBNA-1 confirm inactive | ZTA DNA inh trip inactive
COc1ccc(-c2nnn(CC(=O)N(CC(=O)NCCC(C)C)Cc3cccs3)n2)cc1OC	EBNA-1 inhibitor 30 (no result: FGF22 binding) | EBNA-1 confirm inactive | ZTA DNA inh trip inactive
O=C(CSCc1ccc(Cl)cc1)N/N=C/c1ccc(OCC(=O)Nc2ccccc2)cc1	EBNA-1 inhibitor 52, NR3A LBD binder 10 (no result: FGF22 binding) | EBNA-1 confirm 29 | ZTA DNA inh trip inactive
Cc1ccc(NC(=O)CCn2c(=S)oc3ccccc32)cc1	EBNA-1 inhibitor 43 | EBNA-1 confirm 55 | ZTA DNA inh trip inactive
CCOc1ccc(NC(=O)C(=O)N/N=C\c2ccc(CNS(=O)(=O)c3ccccc3)o2)cc1	EBNA-1 inhibitor 63 | EBNA-1 confirm 58 | ZTA DNA inh trip inactive
CCOCCOC(=O)C(C)Oc1ccc(Oc2ncc(Cl)cc2Cl)cc1 (configuration not stated)	none
Cc1csc(NC(=O)CSc2nc3sc(C)c(C)c3c(=O)[nH]2)n1	EBNA-1 inhibitor 53 (no result: FGF22 binding) | EBNA-1 confirm inactive | ZTA DNA inh trip inactive
COc1ccc2c3c([nH]c2c1)[C@H](CO)N(C(=O)c1ccc(F)cc1)CC31CN(S(=O)(=O)c2cccs2)C1	none (no result: ZTA DNA inh, EBNA-1 inhibitor, DNA FID counter, NR3A LBD binder, HCV NS3 hel inh)
Cc1cccc(N(C(=O)c2snc(C(N)=O)c2N)C(C(=O)NCC2CCCO2)c2ccc(N(C)C)cc2)c1C (configuration not stated)	EBNA-1 inhibitor 40 | EBNA-1 confirm 97 | ZTA DNA inh trip inactive
CC(C)C(C(=O)NC(C)(C)C)N1C(=O)c2ccccc2C1=O (configuration not stated)	none (no result: FGF22 binding)
CCc1ccc(NC(=O)CCCNC(=O)Cn2cnc3sc(C)c(C)c3c2=O)cc1	EBNA-1 inhibitor 62 | EBNA-1 confirm 31 | ZTA DNA inh trip inactive
O=C(NC(=S)Nc1ccc(S(=O)(=O)N2CCCCCC2)cc1)c1cccs1	EBNA-1 inhibitor 85 | EBNA-1 confirm 66 | ZTA DNA inh trip inactive
O=C(CCn1c(=S)oc2ccccc21)Nc1ccc(F)cc1	EBNA-1 inhibitor 48 | EBNA-1 confirm inactive | ZTA DNA inh trip inactive
O=C(COC(=O)Cc1cccs1)Nc1ccccc1F	none (no result: FGF22 binding)
Cc1ccccc1OCC(=O)Nc1ccc2c(c1)Cc1ccccc1-2	EBNA-1 inhibitor 29 | EBNA-1 confirm inactive | ZTA DNA inh trip inactive
CCn1cc(/C=N/NC(=O)c2cc3c(ccc4ccccc43)o2)c2ccccc21	EBNA-1 inhibitor 62, NR3A LBD binder 26 (no result: FGF22 binding) | EBNA-1 confirm inactive | ZTA DNA inh trip inactive
Cc1cc2cc(CNC(=O)c3ccc(S(=O)(=O)N4CCCC4)cc3)ccc2n1C	EBNA-1 inhibitor 33 | EBNA-1 confirm inactive | ZTA DNA inh trip inactive
Cc1ccc2nc(-c3cccnc3SCC(=O)N3c4ccccc4CC3C)[nH]c2c1 (configuration not stated)	EBNA-1 inhibitor 28 | EBNA-1 confirm 30 | ZTA DNA inh trip inactive
C/C=C/c1cnc2c(c1)C(=O)N([C@H](C)CO)C[C@@H](C)[C@@H](CN(C)Cc1ccc(F)cc1)O2	none (no result: ZTA DNA inh, EBNA-1 inhibitor, DNA FID counter, NR3A LBD binder, HCV NS3 hel inh)
COc1ccc(NC(=O)Nc2ccc3c(c2)C(=O)N([C@@H](C)CO)C[C@H](C)[C@@H](CN(C)C(=O)Nc2c(C)noc2C)OCCCC[C@H](C)O3)cc1	none (no result: ZTA DNA inh, EBNA-1 inhibitor, DNA FID counter, NR3A LBD binder, HCV NS3 hel inh)
COc1ccc(S(=O)(=O)N2CCOCC2)cc1NC(=O)c1ccccc1-c1ccc(C(F)(F)F)cc1	EBNA-1 inhibitor 32 (no result: FGF22 binding) | EBNA-1 confirm 37 | ZTA DNA inh trip inactive
CCN1C(=O)c2cccc3c(S(=O)(=O)Nc4ccc(OC)cc4OC)ccc1c23	EBNA-1 inhibitor 32 (no result: FGF22 binding) | EBNA-1 confirm inactive | ZTA DNA inh trip inactive
COc1ccccc1C(=O)COC(=O)Cc1ccccc1F	none (no result: ZTA DNA inh, FGF22 binding, EBNA-1 inhibitor, DNA FID counter, HCV NS3 hel inh)
COc1ccc2c3c([nH]c2c1)[C@H](CO)N(C(=O)c1ccccc1)CC31CN(Cc2cccnc2)C1	none (no result: ZTA DNA inh, EBNA-1 inhibitor, DNA FID counter, NR3A LBD binder, HCV NS3 hel inh)
COc1cc(-c2nc(C)c(C(C)=O)n2O)ccc1OCC(=O)Nc1ccc(F)cc1	none
O=C(Cc1ccccc1)N1CC(=O)N2[C@H](C1)[C@@H](c1ccc(-c3ccc(F)cc3)cc1)[C@@H]2CO	none (no result: ZTA DNA inh, EBNA-1 inhibitor, DNA FID counter, NR3A LBD binder, HCV NS3 hel inh)
COc1ccccc1N(CC(=O)N(c1ccccc1)C(C)C)S(=O)(=O)c1cccs1	none
CCCC(=O)Nc1ccc2nc(SCC(=O)Nc3ccc(N4CCOCC4)c(Cl)c3)sc2c1	EBNA-1 inhibitor 67 (no result: FGF22 binding) | EBNA-1 confirm 71 | ZTA DNA inh trip inactive
O=c1[nH]c(/C(Cl)=C/c2c(F)cccc2Cl)nc2cc(Cl)ccc12	none
COc1cc(NC(=O)CSc2nc3ccccc3c(=O)n2C)ccc1NC(=O)c1ccco1	EBNA-1 inhibitor 40, NR3A LBD binder 13 (no result: FGF22 binding) | EBNA-1 confirm 28 | ZTA DNA inh trip inactive
CCOc1ccc(C(=O)N/N=C/c2ccc(-c3ccc(S(=O)(=O)Nc4ncccn4)cc3)o2)cc1	none (no result: FGF22 binding)
COc1cccc(CNC(=O)c2cc3c(c(-c4cccc(-c5ccncc5)c4)n2)[C@H](CCO)N([S@@](=O)C(C)(C)C)C3)c1	none (no result: ZTA DNA inh, EBNA-1 inhibitor, DNA FID counter, NR3A LBD binder, HCV NS3 hel inh)
CCCNC(=O)N(C)C[C@H]1Oc2cc(-c3ccc(C)cc3)ccc2S(=O)(=O)N([C@@H](C)CO)C[C@H]1C	none (no result: ZTA DNA inh, EBNA-1 inhibitor, DNA FID counter, NR3A LBD binder, HCV NS3 hel inh)
COC(=O)c1cccc(NC(=O)c2ccccc2)c1	none
C[C@H](CO)N1C[C@H](C)[C@H](CN(C)Cc2ccc(Cl)c(Cl)c2)Oc2c(NS(=O)(=O)c3cccs3)cccc2C1=O	none (no result: ZTA DNA inh, EBNA-1 inhibitor, DNA FID counter, NR3A LBD binder, HCV NS3 hel inh)
COc1ccc(N=Cc2c(O)n(-c3ccc(OC)cc3)c(=O)c3ccccc23)cc1	EBNA-1 inhibitor 65 | EBNA-1 confirm 56 | ZTA DNA inh trip inactive
